“Also recorded” adds a separate entry of the source. Ends that are not written are not given here. Peptide text beside a SMILES is read from it. * marks the point of attachment. FITC = O=C1OC2(c3ccc(O)cc3Oc3cc(O)ccc32)c2ccc(NC(=S)*)cc21
How the values were obtained:
JAM-A [1] = target: T1, JAM-A (Mus musculus, UniProt O88792); experiment: Cell-based ELISA, JAM-A surface expression on mBMEC; conditions: CCL2 100 ng/ml; 2 and 24 h; p < 0.001
T1 sequence (O88792 27-300): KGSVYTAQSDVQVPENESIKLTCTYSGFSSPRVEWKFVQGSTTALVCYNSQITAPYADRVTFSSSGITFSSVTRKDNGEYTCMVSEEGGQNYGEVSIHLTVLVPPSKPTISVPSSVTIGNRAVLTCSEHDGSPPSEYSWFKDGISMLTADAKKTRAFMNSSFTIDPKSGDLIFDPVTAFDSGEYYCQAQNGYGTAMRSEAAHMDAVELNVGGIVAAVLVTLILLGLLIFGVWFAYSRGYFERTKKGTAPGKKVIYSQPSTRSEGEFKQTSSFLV

ICAM-1 [2] = experiment: Cell-based ELISA, ICAM-1 surface expression on mBMEC; set-up: species or system mouse; conditions: CCL2 100 ng/ml
JAM-A [3] = target: T1, JAM-A; conditions: brain endothelial cells; ref Stamatovic et al., 2012; cited from earlier work
ICAM-1 [4] = experiment: Cross binding of JAM-Ap-FITC to ICAM-1; set-up: species or system mouse; conditions: increasing concentrations of anti-ICAM-1 antibody; presence and absence of JAM-A
Method in brief: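 bEnd.3 JAM-A-knockdown cells (stable shRNA) and JAM-A-expressing mBMEC in 96-well plates were primed with IL-1β plus TNF-α for 6 h or OGD/reoxygenation for 24 h in DMEM. They then received FITC-peptide with or without increasing anti-ICAM-1 antibody in D-PBS for 30 min at 4 °C. Cells washed 3×, fixed in 4% paraformaldehyde, and fluorescence read. FITC-scrambled peptide served as control.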

CD31 + brain microvessel = conditions: mouse, in vivo
JAM-A [5] = target: T1, JAM-A; format: binding
Method in brief: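 mBMEC (first passage) plated in 96-well plates and incubated with a constant level of FITC-labelled peptide plus increasing unlabelled peptide. Cells washed 3× and fixed in 4% paraformaldehyde for 15 min at room temperature. Fluorescence read on a plate reader. Percent inhibition plotted against concentration and IC50 read from the curve. Three independent experiments.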

mBMEC monolayers = experiment: In vitro permeability of mBMEC monolayers to inulin; format: cell-based, mouse; conditions: JAM-Ap 0.1–1000 μg/ml, 0–72 h
mBMEC = format: cell-based, mouse; conditions: 12 h
BBB, FITC-inulin = conditions: mouse, in vivo
[6] = system: neutrophils and monocytes in blood; conditions: mouse, in vivo
[7] = Physiological variables of mice before, during and 6 hrs after tMCAO; format: in vivo, mouse; conditions: ip injection, n = 10

For CCL2: chemokine CCL2 (PeproTech), the “cell surface (apical) expression of JAM-A” value (JAM-A [1]) is given as “increased apical membrane JAM-A expression; also recorded: an increase in cell surface (apical) expression of JAM-A”, the ICAM-1 surface expression (ICAM-1 [2]) is given as “surface expression was also increased; also recorded: A similar degree of surface accumulation” and the JAM-A relocalization (JAM-A [3]) is given as “JAM-A became relocalized from the lateral to the apical membrane of brain endothelial cells”.
In the case of CC(C)C[C@H](NC(=O)[C@@H](NC(=O)[C@H](Cc1ccc(O)cc1)NC(=O)[C@H](CC(=O)O)NC(=O)[C@H](CC(=O)O)NC(=O)[C@H](CC(N)=O)NC(=O)[C@H](CO)NC(=O)[C@H](Cc1ccccc1)NC(=O)[C@H](C)NC(=O)[C@H](CCCNC(=N)N)NC(=O)[C@@H](NC(=O)[C@H](CO)NC(=O)[C@H](CCCCNC(=S)Nc1ccc2c(c1)C(=O)OC21c2ccc(O)cc2Oc2cc(O)ccc21)NC(=O)[C@@H]1CCCN1C(=O)[C@@H](N)CC(N)=O)[C@@H](C)O)C(C)C)C(=O)N[C@@H](CC(N)=O)C(=O)N1CCC[C@H]1C(=O)N[C@H](C(=O)N[C@H](C(=O)NCC(=O)O)[C@@H](C)O)[C@@H](C)O [JAM-Ap-FITC] (H-NPK(FITC)STRAFSNDDYVLNPTTG-OH; N-terminus and C-terminus assumed), the “binding affinity for ICAM-1” value (ICAM-1 [4]) is reported as “very low binding affinity”, the “accumulation at luminal side of CD31 + brain microvessel” value (CD31 + brain microvessel) is reported as “high accumulation” and the “association with CD45 + cells in brain” value (CD31 + brain microvessel) is reported as “not associated with CD45 + cells”. For the same molecule, the “nonspecific trapping in ischemic lesion” value (CD31 + brain microvessel) was “comparable with labeled control peptide (cp), at the level of threshold” and the “accumulation in liver and lung microvessels or tissue” value (CD31 + brain microvessel; ip) was “did not detect significant amount”.
In the case of NPKSTRAFSNDDYVLNPTTG [JAM-Ap], the IC50 (JAM-A [5]) is reported as 25 nM, the “effect on barrier permeability to inulin (5 kDa), in vitro” value (mBMEC monolayers) is reported as “no effect on barrier permeability to inulin” and the “cell viability after treatment” value (mBMEC) is reported as over 99%. For the same molecule, the “BBB permeability in control mice” value (BBB, FITC-inulin) was “no effect on permeability”, the “blood MO (monocytes)” value [6] was 3.95 10^8 and the “blood PMN” value [6] was 0.99 10^9/l. It also gave a Glucose ([7]; 15 min MCAO) of 142 ± 6 g/dL, a PCO2 ([7]; 15 min MCAO) of 34±2 and a PO2 ([7]; 15 min MCAO) of 110±7. For the same molecule, the pH ([7]; 15 min MCAO) was 7.32±0.012, the rCBF ([7]; 15 min MCAO) was 13±2% and the Glucose ([7]; 6 hr post-tMCAO) was 128 ± 9 g/dL. The PCO2 ([7]; 6 hr post-tMCAO) was 36±1, the PO2 ([7]; 6 hr post-tMCAO) was 115±10 and the pH ([7]; 6 hr post-tMCAO) was 7.36±0.018. For the same molecule, the rCBF ([7]; 6 hr post-tMCAO) was 100±1%, the Glucose ([7]; before) was 135 ± 3 g/dL and the PCO2 ([7]; before) was 32±2. It also gave a PO2 ([7]; before) of 123±5, a pH ([7]; before) of 7.36±0.03 and a rCBF ([7]; before) of 100±0%.

From publication PMC4273560 (Neurobiology of disease, 2014)
